# Measured values reported in ChEMBL document CHEMBL1122172, “Syntheses and diuretic activity of 1,2-dihydro-2-(3-pyridyl)-3H-pyrido[2,3-d]pyrimidin-4-one and related compounds” (1982).
# Where “and” joins values, the source holds several entries; their conditions need not be identical. Identical values can stand only once.
# Tests used:
# Format in all cases: functional, Urine
# Rattus norvegicus [1] = test: Diuretic activity by measuring the urinary output after 2 hr at the dose of 27 mg/kg
# Procedure, shortened: (§1)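 Male Sprague–Dawley rats (195–225 g) were fasted and deprived of water for 18 h, then dosed orally with compound dissolved in 25 mL/kg saline. Controls got 25 mL/kg saline alone. Groups of eight were used, housed two rats per metabolism cage right after dosing. Urine volume was collected at 2 h and 5 h after dosing. Values are mean ± SEM per cage pair, N = 8.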
# Rattus norvegicus [2] = test: Diuretic activity by measuring the urinary output after 5 hr at the dose of 3 mg/kg; procedure, shortened: as §1
# Rattus norvegicus [3] = test: Total K+ milliequivalents excretion in diuretic test at the dose of 27 mg/kg
# Procedure, shortened: (§2)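 Oral dosing was in 25 mL/kg saline to male Sprague–Dawley rats (195–225 g) after 18 h without food or water, with saline-only controls. Groups of eight were kept two per metabolism cage. Urinary Na+, Cl− and K+ were reported as total mequiv excreted, with electrolyte analysis done externally. Values are mean ± SEM of two rats per cage, N = 8.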
# Rattus norvegicus [4] = test: Total K+ milliequivalents excretion in diuretic test at the dose of 3 mg/kg; procedure, shortened: as §2
# Rattus norvegicus [5] = test: Diuretic activity by measuring the urinary output after 2 hr at the dose of 12 mg/kg
# Procedure, shortened: (§3)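 Male Sprague–Dawley rats (195–225 g) were fasted and deprived of water for 18 h. The compound was given orally, dissolved in 25 mL/kg saline; controls got saline alone. Groups of eight were housed as pairs in metabolism cages. Urine volume was read at 2 and 5 h, with total Na+, Cl− and K+ mequiv excreted. Values are mean ± SEM, N = 8.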
# Rattus norvegicus [6] = test: Diuretic activity by measuring the urinary output after 5 hr at the dose of 27 mg/kg; procedure, shortened: as §1
# Rattus norvegicus [7] = test: Total Cl-mequiv excretion in diuretic test at the dose of 3 mg/kg; procedure, shortened: as §3
# Rattus norvegicus [8] = test: Total Na+ milliequivalents excretion in diuretic test at the dose of 3 mg/kg; procedure, shortened: as §2
# Rattus norvegicus [9] = test: Total K+ milliequivalents excretion in diuretic test at the dose of 9 mg/kg; procedure, shortened: as §2
# Rattus norvegicus [10] = test: Total Cl- milliequivalents excretion in diuretic test at the dose of 1 mg/kg; procedure, shortened: as §3
# Rattus norvegicus [11] = test: Diuretic activity by measuring the urinary output after 2 hr at the dose of 9 mg/kg; procedure, shortened: as §1
# Rattus norvegicus [12] = test: Total Na+ milliequivalents excretion in diuretic test at the dose of 12 mg/kg; procedure, shortened: as §3
# Rattus norvegicus [13] = test: Diuretic activity by measuring the urinary output after 5 hr at the dose of 9 mg/kg; procedure, shortened: as §1
# Rattus norvegicus [14] = test: Diuretic activity by measuring the urinary output after 2 hr at the dose of 1 mg/kg; procedure, shortened: as §3
# Rattus norvegicus [15] = test: Total Cl- milliequivalents excretion in diuretic test at the dose of 12 mg/kg; procedure, shortened: as §3
# Rattus norvegicus [16] = test: Total K+ milliequivalents excretion in diuretic test at the dose of 12 mg/kg; procedure, shortened: as §3
# Rattus norvegicus [17] = test: Diuretic activity by measuring the urinary output after 5 hr at the dose of 12 mg/kg; procedure, shortened: as §3
# Rattus norvegicus [18] = test: Total K+ milliequivalents excretion in diuretic test at the dose of 1 mg/kg; procedure, shortened: as §3
# Rattus norvegicus [19] = test: Total Na+ milliequivalents excretion in diuretic test at the dose of 1 mg/kg; procedure, shortened: as §3
# Rattus norvegicus [20] = test: Total Cl- milliequivalents excretion in diuretic test at the dose of 27 mg/kg; procedure, shortened: as §2
# Rattus norvegicus [21] = test: Diuretic activity by measuring the urinary output after 2 hr at the dose of 3 mg/kg; procedure, shortened: as §1
# Rattus norvegicus [22] = test: Total Na+ milliequivalents excretion in diuretic test at the dose of 9 mg/kg; procedure, shortened: as §2
# Rattus norvegicus [23] = test: Diuretic activity by measuring the urinary output at the dose of 25 mg/kg; procedure, shortened: as §3
# Rattus norvegicus [24] = test: Total Cl- milliequivalents excretion in diuretic test at the dose of 9 mg/kg; procedure, shortened: as §2
# Rattus norvegicus [25] = test: Total Na+ milliequivalents excretion in diuretic test at the dose of 27 mg/kg; procedure, shortened: as §2
smiles,measurement,setting,value
NS(=O)(=O)c1cc2c(cc1Cl)NCNS2(=O)=O [HYDROCHLOROTHIAZIDE],Excretion,Rattus norvegicus [1],8.4 mL
same,Excretion,Rattus norvegicus [2],15.8 mL
same,Excretion,Rattus norvegicus [3],0.8 m equiv
same,Excretion,Rattus norvegicus [4],0.6 m equiv
same,Excretion,Rattus norvegicus [5],7.9 mL
same,Excretion,Rattus norvegicus [6],15.1 mL
same,Excretion,Rattus norvegicus [7],2.7 m equiv
same,Excretion,Rattus norvegicus [8],2.4 m equiv
same,Excretion,Rattus norvegicus [9],0.6 m equiv
same,Excretion,Rattus norvegicus [10],2.5 m equiv
same,Excretion,Rattus norvegicus [11],7.5 mL
same,Excretion,Rattus norvegicus [12],2.5 m equiv
same,Excretion,Rattus norvegicus [13],14.6 mL
same,Excretion,Rattus norvegicus [14],7.8 mL
same,Excretion,Rattus norvegicus [15],2.8 m equiv
same,Excretion,Rattus norvegicus [16],0.7 m equiv and 0.6 m equiv
same,Excretion,Rattus norvegicus [17],16 mL and 13.9 mL
same,Excretion,Rattus norvegicus [18],0.6 m equiv
same,Excretion,Rattus norvegicus [19],2 m equiv
same,Excretion,Rattus norvegicus [20],3 m equiv
same,Excretion,Rattus norvegicus [21],8.1 mL
same,Excretion,Rattus norvegicus [22],2.2 m equiv
same,Control,Rattus norvegicus [23],201%
same,Excretion,Rattus norvegicus [24],2.7 m equiv
same,Excretion,Rattus norvegicus [25],2.5 m equiv
